Assays:
[1] = Metabolic stability in human HeLaS3 cells assessed as JA28-triphosphate at 0.5 mM after 2 hrs by reverse-phase HPLC; type: ADME, cell-based; conditions: hela s3, 2 h, 500 µM
Summary of the method: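 Suspension-adapted HeLa S3 cells at 5 × 10^6 cells/ml in S-MEM with 2% dialyzed FBS were pretreated with actinomycin D (2.5 μg/ml, 15 min, 37°C). Nucleoside was then added to 0.5 mM final with 1% DMSO, 2 h at 37°C. Cells were extracted with ice-cold 0.6 M TCA, then trioctylamine/trichlorotrifluoroethane. Aqueous layer was run on C18 reversed-phase HPLC (CH3CN gradient in KH2PO4, pH 6.0). Triphosphate was identified by retention time and UV spectrum against synthesized standard.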

[2] = Cytotoxicity against human HeLaS3 cells assessed cell viability at 0.05 after 24 hrs by Alamar blue assay; type: cell-based, HeLa S3; conditions: read-out: Activity
Summary of the method: (§1)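 HeLa S3 cells were seeded at 2 × 10^3 per well in DMEM/F-12 with 2% FBS and allowed to adhere 1 h at 37°C. Nucleoside in medium (0.05–2 mM) was added with continuous exposure at 37°C. Resazurin (Alamar blue) was added 6 h before the 24 h read. Percent reduction was taken from A570 corrected by A590 and normalized to vehicle (DMSO) cells set at 100%. Triplicate wells, mean ± SD.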

[3] = test system: Enterovirus C; test: Antiviral activity against Poliovirus infected in compound pre-treated HeLaS3 cells assessed as reduction in viral titer at 0.5 mM after 6 hrs relative to control; type: functional, HeLa S3; set-up: scale not given: the % may be the effect or the level left
Summary of the method: (§2)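 HeLa S3 cells (DMEM/F-12, 2% dialyzed FBS, 37°C, 5% CO2) pretreated 1 h with nucleoside (0.5 or 2 mM), then infected with PV at MOI 5. Fresh medium with analogue added, infection run 6 h at 37°C. Cell-associated virus collected by freeze-thaw and titred on HeLa S3 monolayers. Result given as percent titer reduction versus untreated control.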

[4] = test system: Coxsackievirus; test: Antiviral activity against Coxsackievirus infected in compound pre-treated HeLaS3 cells assessed as reduction in viral titer at 0.5 mM after 6 hrs relative to control; type: functional, HeLa S3; set-up: scale not given: the % may be the effect or the level left
Summary of the method: (§3)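 HeLa S3 cells pretreated with nucleoside (0.5 or 2 mM) for 1 h, then infected with CVB3 at MOI 5. Fresh medium containing the analogue was added and infection ran 6 h at 37°C. Cell-associated virus was collected by freeze-thaw and titrated on HeLa S3 monolayers. Result is percent reduction in titer versus untreated infection.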

[5] = test system: Enterovirus C; test: Antiviral activity against Poliovirus infected in compound pre-treated HeLaS3 cells assessed as reduction in viral titer at 2 mM after 6 hrs relative to control; type: functional, HeLa S3; set-up: scale not given: the % may be the effect or the level left; summary of the method: as §2
[6] = test system: Coxsackievirus; test: Antiviral activity against Coxsackievirus infected in compound pre-treated HeLaS3 cells assessed as reduction in viral titer at 2 mM after 6 hrs relative to control; type: functional, HeLa S3; set-up: scale not given: the % may be the effect or the level left; summary of the method: as §3
[7] = Cytotoxicity against human HeLaS3 cells assessed cell viability at 2 mM after 24 hrs by Alamar blue assay; type: cell-based, HeLa S3; conditions: read-out: Activity; summary of the method: as §1

For OC[C@H]1O[C@@H](n2cnc3c(NO)ncnc32)[C@H](O)[C@@H]1O, the Stability [1] was “Stable”, the viability at 24 h [2] was 61% and the Activity [3] was 98%. The Activity [4] was 97%.

For Nc1nc2c(ncn2[C@@H]2O[C@H](CO)[C@@H](O)[C@H]2O)/c(=N\O)[nH]1, the Activity [5] was 99.97%, the Activity [6] was 99.99% and the viability at 24 h, 2000 µM [7] was 37%.

With NNc1ncnc2c1ncn2[C@@H]1O[C@H](CO)[C@@H](O)[C@H]1O the viability at 24 h [2] was 56%, the Activity [3] was 99.7% and the Activity [4] was 99.9%.

Work on CO/N=c1/[nH]cnc2c1ncn2[C@@H]1O[C@H](CO)[C@@H](O)[C@H]1O yielded an Activity [5] of 81% and an Activity [6] of 22%.

In the case of CO/N=c1/[nH]c(N)nc2c1ncn2[C@@H]1O[C@H](CO)[C@@H](O)[C@H]1O, the Activity [5] is reported as 45% and the Activity [6] is reported as 0%.

With CN(N)c1ncnc2c1ncn2[C@@H]1O[C@H](CO)[C@@H](O)[C@H]1O the Activity [5] was 35% and the Activity [6] was 0%.

NNc1nc(N)nc2c1ncn2[C@@H]1O[C@H](CO)[C@@H](O)[C@H]1O gave an Activity [5] of 97%, an Activity [6] of 95% and a viability at 24 h, 2000 µM [7] of 57%.

Compound CN(N)c1nc(N)nc2c1ncn2[C@@H]1O[C@H](CO)[C@@H](O)[C@H]1O has an Activity [5] of 88% and an Activity [6] of 11%.
